Experimental findings from ChEMBL document CHEMBL2046349, “Synthesis of pacidamycin analogues via an Ugi-multicomponent reaction” (Bioorg Med Chem Lett, 2012) are described below.

SMILES strings stand for the structures. Values after ≈ are worked out from the molar mass of the structure shown.

Experiment [1] has as its system Pseudomonas aeruginosa. Put plainly: Antimicrobial activity against Pseudomonas aeruginosa ATCC 25619 incubated at 35 degC for 20 hrs by microdilution broth method. It counts as functional. The note with it: ATCC 25619, 20 h. The essentials:
(§1)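 Broth microdilution per NCCLS in cation-adjusted Mueller-Hinton broth. Each compound serially diluted two-fold, and each […] inoculated at 5×10^4 CFU per 0.1 mL well. Plates incubated 35 °C for 20 h, then MIC scored.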
(Dilution methods test growth across graded concentrations, often in twofold steps.)

In experiment [2] the test system is Pseudomonas aeruginosa. As to the kind of experiment: Antimicrobial activity against Pseudomonas aeruginosa YYI65 (deltamexB) incubated at 35 degC for 20 hrs by microdilution broth method. It counts as functional. The settings on record: YYI65, 20 h. The essentials: as §1
The subject of experiment [3] is Pseudomonas aeruginosa. Put plainly: Antimicrobial activity against Pseudomonas aeruginosa PAO1 incubated at 35 degC for 20 hrs by microdilution broth method. It counts as functional. The settings on record: PAO1, 20 h. The method, boiled down: as §1
Experiment [4] deals with T1, Phospho-N-acetylmuramoyl-pentapeptide-transferase (Staphylococcus aureus, UniProt P0C1R8).
T1 sequence (P0C1R8 whole entry): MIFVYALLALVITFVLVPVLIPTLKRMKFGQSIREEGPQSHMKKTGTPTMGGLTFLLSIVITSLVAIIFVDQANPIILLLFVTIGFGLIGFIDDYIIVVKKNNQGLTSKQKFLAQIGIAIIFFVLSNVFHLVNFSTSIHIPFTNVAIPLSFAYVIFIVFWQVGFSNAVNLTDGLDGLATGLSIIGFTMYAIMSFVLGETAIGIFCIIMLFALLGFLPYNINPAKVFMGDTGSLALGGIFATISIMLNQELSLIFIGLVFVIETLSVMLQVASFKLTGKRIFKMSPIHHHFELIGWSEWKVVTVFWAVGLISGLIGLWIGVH
As to the kind of experiment: Inhibition of Staphylococcus aureus MraY using UDP-MurNAc-dansylpentapeptide substrate assessed as formation of dansylated lipid I incubated for 3 to 4 hrs by fluorometric assay. The essentials: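 Purified S. aureus MraY with UDP-MurNAc-dansylpentapeptide as substrate. Dansylated lipid I formation followed as fluorescence enhancement at ex 355 nm / em 535 nm. IC50 reported.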

The subject of experiment [5] is Pseudomonas aeruginosa. Put plainly: Antimicrobial activity against Pseudomonas aeruginosa SR 27156 incubated at 35 degC for 20 hrs by microdilution broth method. It counts as functional. The settings on record: SR 27156, 20 h. The method, boiled down:
as §1

In general, MIC refers to the least concentration at which growth counts as inhibited. In general, IC50 refers to the concentration that gives 50% inhibition. For the compound `C[C@H](N)C(=O)N(C)[C@@H](C)[C@H](NC(=O)[C@H](C)NC(=O)N[C@@H](Cc1c[nH]c2ccccc12)C(=O)O)C(=O)N/C=C1\O[C@@H](n2ccc(=O)[nH]c2=O)[C@H](O)[C@@H]1O`, the minimum inhibitory concentration (MIC) in experiment [1] worked out at 16 µg/mL (≈ 22 µM); in experiment [2], 8 µg/mL (≈ 11 µM); in experiment [3], 32 µg/mL (≈ 44 µM); in experiment [5], 16 µg/mL (≈ 22 µM). The IC50 in experiment [4] came to 42 nM.
Consider `C[C@H](N)C(=O)N(C)[C@@H](C)[C@@H](NC(=O)[C@H](C)NC(=O)N[C@@H](Cc1c[nH]c2ccccc12)C(=O)O)C(=O)N/C=C1\O[C@@H](n2ccc(=O)[nH]c2=O)[C@H](O)[C@@H]1O`, for which the MIC in experiment [1], in experiment [2], in experiment [3] and in experiment [5] was greater than 32 µg/mL throughout. In addition, the IC50 in experiment [4] is 4000 nM.
On to `C[C@H](NC(=O)N[C@@H](Cc1c[nH]c2ccccc12)C(=O)O)C(=O)N[C@H](C(=O)N/C=C1\O[C@@H](n2ccc(=O)[nH]c2=O)[C@H](O)[C@@H]1O)[C@H](C)N(C)C(=O)[C@H](Cc1cccc(O)c1)NC(=O)CN`, for which the MIC in experiment [1] is 32 µg/mL (≈ 36.5 µM); in experiment [2], 16 µg/mL (≈ 18.2 µM); in experiment [3], greater than 32 µg/mL; in experiment [5], 16 µg/mL (≈ 18.2 µM). Besides, the IC50 in experiment [4] was found to be 22 nM.
On to `C[C@H](NC(=O)N[C@@H](Cc1c[nH]c2ccccc12)C(=O)O)C(=O)N[C@H](C(=O)N/C=C1\O[C@@H](n2ccc(=O)[nH]c2=O)[C@H](O)[C@@H]1O)[C@H](C)N(C)C(=O)[C@H](Cc1ccc(O)cc1)NC(=O)CN`, for which the MIC in experiment [1], in experiment [2], in experiment [3] and in experiment [5] was greater than 32 µg/mL in each case. Also, the half-maximal inhibitory concentration (IC50) in experiment [4] is 4000 nM.
With `C[C@H](NC(=O)N[C@@H](Cc1c[nH]c2ccccc12)C(=O)O)C(=O)N[C@H](C(=O)N/C=C1\O[C@@H](n2ccc(=O)[nH]c2=O)[C@H](O)[C@@H]1O)[C@H](C)N(C)C(=O)CN`, the MIC in experiment [1], in experiment [2], in experiment [3] and in experiment [5] was greater than 32 µg/mL in each case. Besides, the IC50 in experiment [4] was 65 nM.
As to `C[C@H](NC(=O)N[C@@H](Cc1c[nH]c2ccccc12)C(=O)O)C(=O)N[C@@H](C(=O)N/C=C1\O[C@@H](n2ccc(=O)[nH]c2=O)[C@H](O)[C@@H]1O)[C@H](C)N(C)C(=O)[C@H](Cc1cccc(O)c1)NC(=O)CN`, the MIC in experiment [1], in experiment [2], in experiment [3] and in experiment [5] was greater than 32 µg/mL in each case. For the same compound, the IC50 in experiment [4] amounted to 650 nM.
Regarding `C[C@H](NC(=O)N[C@@H](Cc1c[nH]c2ccccc12)C(=O)O)C(=O)N[C@@H](C(=O)N/C=C1\O[C@@H](n2ccc(=O)[nH]c2=O)[C@H](O)[C@@H]1O)[C@H](C)N(C)C(=O)[C@@H](Cc1cccc(O)c1)NC(=O)CN`, the MIC in experiment [1], in experiment [2], in experiment [3] and in experiment [5] was greater than 32 µg/mL each time. Besides, the IC50 in experiment [4] is 8900 nM.
Regarding `C[C@H](N)C(=O)N(C)[C@@H](C)[C@H](NC(=O)[C@H](C)NC(=O)N[C@@H](Cc1c[nH]c2ccccc12)C(=O)O)C(=O)N/C=C1/C[C@@H](O)[C@H](n2ccc(=O)[nH]c2=O)O1` [PACIDAMYCIN D], the MIC in experiment [1] was 16 µg/mL (≈ 22.5 µM); in experiment [2], 16 µg/mL (≈ 22.5 µM); in experiment [3], 64 µg/mL (≈ 89.9 µM); in experiment [5] it was 16 µg/mL (≈ 22.5 µM). Also, in experiment [4], the IC50 is 22 nM.
